# Measured values of several laboratories.
# Lines come from different studies, so protocols differ.
# Effect on: haemolysis
# Host: human
Compound,tested at,time,pH,haemolysis
CCCCCCCCCCCCNCc1ccc(CNC(=O)c2csc3nc[nH]c(=O)c23)cc1,100 µM,1 h,,~3%
Oc1ccc(Cl)cc1C=NNc1nc(-c2ccc(F)cc2)cs1,10 µM,30 min,pH 7.4,3.11%
C=C1CC[C@@H]2C(C)(C)CCC[C@@]2(C)[C@@H]1CC/C(C)=C/C(=O)OC,500 µg/mL,3 h,,50%
Cc1ccc(C=NNc2nc(-c3ccc(F)cc3)cs2)c(Br)c1,100 µM,30 min,pH 7.4,31.6%
CCN(CC)CCCC(C)Nc1ccnc2cc(Cl)ccc12 (stereo not shown),100 mM,45 min,,28.7%
O=C(O)CN(CCN(CC(=O)O)CC(=O)O)CC(=O)O,200 µM,1 h,pH 7.2,≤ 1%
NCCc1ccc(Oc2ccc(-c3noc(-c4ccc(O)cc4)n3)cc2)cc1,4 µg/mL,1 h,,2.5%
c1ccc(CN(CCN(Cc2ccccn2)Cc2ccccn2)Cc2ccccn2)nc1,200 µM,1 h,pH 7.2,≤ 1%
COc1c(F)cccc1C=NNc1nc(-c2ccc(F)cc2)cs1,50 µM,30 min,pH 7.4,20%
OC(Cn1cncn1)(Cn1cncn1)c1ccc(F)cc1F,2 µg/mL,1 h,,3.79%
Cc1ccc(C=NNc2nc(-c3ccc(F)cc3)cs2)o1,10 µM,30 min,pH 7.4,1.2%
C=C1CC[C@@H]2[C@](C)(CCC[C@]2(C)C(=O)O)[C@H]1CC/C(C)=C/C(=O)O,350 µg/mL,3 h,,50%
C[C@@H]1[C@H](O)[C@@H](C)/C=C/C=C/C=C/C=C/C=C/C=C/C=C/[C@H](O[C@@H]2O[C@H](C)[C@@H](O)[C@H](N)[C@@H]2O)C[C@@H]2O[C@](O)(C[C@@H](O)C[C@@H](O)[C@H](O)CC[C@@H](O)C[C@@H](O)CC(=O)O[C@H]1C)C[C@H](O)[C@H]2C(=O)O,8 µg/mL,1 h,,102%
